Test results: ChEMBL document CHEMBL4665779, “Novel 2-Substituted 3-Hydroxy-1,6-dimethylpyridin-4(1H)-ones as Dual-Acting Biofilm Inhibitors of Pseudomonas aeruginosa” (J Med Chem, 2020)
The source made the active and inactive calls. No cut-off for these calls is given here.

Experiments:
[1] = tested on: Pseudomonas aeruginosa; test: Antibiofilm activity against Pseudomonas aeruginosa PAO1 assessed as inhibition of biofilm formation at 20 uM after 24 hrs by crystal violet staining based assay relative to control; format: functional
Method in brief: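 PAO1 (OD600 0.05) was cultured in ABTGC medium at 37 °C for 24 h with compound (1.25–20 μM for the dose series). Wells were PBS-washed three times, methanol-fixed for 30 min, air-dried, and stained with 0.1% crystal violet for 30 min. Stain was solubilized in 33% acetic acid and read at 570 nm. Compound stocks were […]. Run in triplicate.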

[2] = tested on: Pseudomonas aeruginosa; test: Inhibition of biofilm formation in multidrug resistant Pseudomonas aeruginosa FB at 1.25 uM relative to control; format: functional
[3] = tested on: Pseudomonas aeruginosa; test: Inhibition of biofilm formation in multidrug resistant Pseudomonas aeruginosa FB at 5 uM relative to control; format: functional
[4] = tested on: Pseudomonas aeruginosa; test: Inhibition of biofilm formation in multidrug resistant Pseudomonas aeruginosa 1167 at 1.25 uM relative to control; format: functional
[5] = tested on: Pseudomonas aeruginosa; test: Inhibition of biofilm formation in multidrug resistant Pseudomonas aeruginosa 1129 at 10 uM relative to control; format: functional
[6] = tested on: Pseudomonas aeruginosa; test: Inhibition of biofilm formation in multidrug resistant Pseudomonas aeruginosa 1121 at 20 uM relative to control; format: functional
[7] = tested on: Pseudomonas aeruginosa; test: Inhibition of biofilm formation in multidrug resistant Pseudomonas aeruginosa 1121 at 10 uM relative to control; format: functional
[8] = tested on: Pseudomonas aeruginosa; test: Antibacterial activity against Pseudomonas aeruginosa infected in African green monkey Vero cells assessed as cell survival at 20 uM pretreated for 24 hrs followed by cell addition and measured 4 hrs post-infection by MTT assay (reference value: 41.5%); format: functional; settings: time 28 hrs
[9] = tested on: Vero; test: Cytotoxicity against African green monkey Vero cells assessed as reduction in cell viability up to 50 uM after 16 hrs by MTT assay; format: cell-based; settings: chlorocebus sabaeus
Method in brief: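 Vero or LO2 cells were seeded at 5000–15000 cells/well for 16 h, PBS-washed, then exposed to compound in DMEM at 37 °C and 5% CO2 for 16 h. MTT (20 μL of 5 mg/mL) was added for 3 h, and formazan was dissolved in DMSO and read at 570 nm. Triplicate; mean ± SD.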

[10] = tested on: Pseudomonas aeruginosa; test: Inhibition of twitching motility in Pseudomonas aeruginosa PAO1 assessed at 1.25 to 20 uM measured after 16 hrs; format: functional; settings: dose microM 1.25-20, time 16.0 hrs
Method in brief: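 Plates of LB with 1% agar, 0.5% casamino acids and 0.5% glucose contained compound at 0–20 μM. After drying 1 h, 1 μL PAO1 (OD600 1) was inoculated at the plate bottom and incubated 16 h at 37 °C. Three independent experiments.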

[11] = Inhibition of GFP (unknown origin) at 1.25 to 20 uM by measuring fluorescence intensity every 15 mins for 12 hrs by microtiter plate reader assay; settings: dose microM 1.25-20, time 12.0 hrs
Method in brief: (§1)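 PAO1-gfp, PAO1-lasB-gfp, PAO1-rhlA-gfp or PAO1-pqsA-gfp reporters were grown overnight in LB, then diluted in ABTGC medium to OD600 0.02, with compound at 1.25–20 μM. Controls were 0.1% DMSO and a blank. OD600 and GFP fluorescence (ex 485/em 535 nm) were read every 15 min for at least 12 h at 37 °C; triplicate.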

[12] = molecular target: 3-(3-hydroxydecanoyloxy)decanoate synthase (Pseudomonas aeruginosa (strain ATCC 15692 / PAO1 / 1C / PRS 101 / LMG12228)) (UniProt Q51559); test: Inhibition of rhlA fluorescence in Pseudomonas aeruginosa PAO1 transfected with GFP by measuring fluorescence intensity every 15 mins for 12 hrs by microtiter plate reader assay; settings: dose microM 1.25-20, time 12.0 hrs; method in brief: as §1
[13] = molecular target: Elastase (Pseudomonas aeruginosa (strain ATCC 15692 / PAO1 / 1C / PRS 101 / LMG12228)) (UniProt P14756); test: Inhibition of lasB fluorescence in Pseudomonas aeruginosa PAO1 transfected with GFP by measuring fluorescence intensity every 15 mins for 12 hrs by microtiter plate reader assay; settings: dose microM 1.25-20, time 12.0 hrs; method in brief: as §1
[14] = tested on: Pseudomonas aeruginosa PA14; test: Inhibition of quorum sensing system PQS in Pseudomonas aeruginosa PA14 assessed as reduction in pyocyanin production measured after 48 hrs; settings: dose microM 1.25-20, time 48.0 hrs
Method in brief: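 PA14 culture standardized to OD600 0.05 was diluted 100-fold in LB and grown 48 h at 37 °C with shaking, with compound at 1.25–20 μM. Cleared supernatant was extracted with chloroform (4:1), then back-extracted into 0.2 M HCl. A520 was read and normalized to final OD600.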

[15] = tested on: Pseudomonas aeruginosa PAO1; test: Inhibition of quorum sensing system rhl in Pseudomonas aeruginosa PAO1 assessed as reduction in rhamnolipid production by orcinol assay; settings: dose microM 1.25-20
Method in brief: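 An overnight culture was diluted 1:100 into a defined minimal medium (0.6% glycerol, 25 μM FeSO4) with compound at 1.25–20 μM and grown 24 h at 37 °C with shaking. Supernatant was ether-extracted twice, dried, resuspended in water, and reacted with 0.19% orcinol in 50% H2SO4 at 80 °C for 30 min. A421 was read and normalized to OD600.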

[16] = tested on: Pseudomonas aeruginosa; test: Binding affinity to […] overexpressed in Pseudomonas aeruginosa PAO1 assessed as inhibition of biofilm formation at 1.25 to 20 uM; settings: dose microM 1.25-20
[17] = tested on: Pseudomonas aeruginosa PAO1; test: Induction of iron chelation in Pseudomonas aeruginosa PAO1 assessed as increase in intracellular pyoverdin level at 1.25 to 20 uM in presence of 50 uM FeCl3 by fluorescence microplate reader assay; format: cell-based; settings: dose microM 1.25-20
Method in brief: (§2)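 PAO1 overnight LB culture was diluted in ABTGC medium to OD600 0.02 ([…]), with compound at 0–20 μM, in medium containing 10 or 50 μM FeCl3. Plates were kept at 37 °C in a plate reader recording OD600, pyoverdine fluorescence (ex 400/em 447 nm) and pyochelin fluorescence (ex 350/em 430 nm). Triplicate.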

[18] = tested on: Pseudomonas aeruginosa PAO1; test: Induction of iron chelation in Pseudomonas aeruginosa PAO1 assessed as increase in intracellular pyoverdin level in presence of 10 uM FeCl3 by fluorescence microplate reader assay; format: cell-based; settings: dose microM 1.25-20; method in brief: as §2
[19] = tested on: Pseudomonas aeruginosa PAO1; test: Induction of iron chelation in Pseudomonas aeruginosa PAO1 assessed as increase in iron deficiency by measuring ferric ion concentration inductively coupled plasma mass spectrometry; settings: dose microM 1.25-20
Method in brief: (§3)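 PAO1 (OD600 0.05) was diluted 1:100 into ABTGC medium and grown 24 h at 37 °C with shaking, with compound; DFP at 20 μM was the reference. Pellets were washed twice in HEPES and lysed with lysozyme in 50 mM HEPES plus sonication for 30 min. Lysates were digested with 1 M nitric acid, centrifuged, and analysed by ICP-MS. Mean ± SD, triplicate.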

[20] = tested on: Pseudomonas aeruginosa PAO1; test: Induction of iron chelation in Pseudomonas aeruginosa PAO1 assessed as increase in iron deficiency by measuring change in total ferric ion concentration at 2.5 uM by inductively coupled plasma mass spectrometry (reference value: 1.91 +/- 0.8 uM); method in brief: as §3
[21] = tested on: Pseudomonas aeruginosa PAO1; test: Induction of iron chelation in Pseudomonas aeruginosa PAO1 assessed as increase in iron deficiency by measuring change in total ferric ion concentration at 1.25 uM by inductively coupled plasma mass spectrometry (reference value: 1.91 +/- 0.8 uM); method in brief: as §3
[22] = tested on: Pseudomonas aeruginosa; test: Antibiofilm activity against Pseudomonas aeruginosa PAO1 assessed as inhibition of biofilm formation after 18 hrs by crystal violet staining based assay; format: functional, organism-based; settings: PAO1, 18 h

Elastase (Pseudomonas aeruginosa (strain ATCC 15692 / PAO1 / 1C / PRS 101 / LMG12228)), sequence (P14756 198-498 limits assumed): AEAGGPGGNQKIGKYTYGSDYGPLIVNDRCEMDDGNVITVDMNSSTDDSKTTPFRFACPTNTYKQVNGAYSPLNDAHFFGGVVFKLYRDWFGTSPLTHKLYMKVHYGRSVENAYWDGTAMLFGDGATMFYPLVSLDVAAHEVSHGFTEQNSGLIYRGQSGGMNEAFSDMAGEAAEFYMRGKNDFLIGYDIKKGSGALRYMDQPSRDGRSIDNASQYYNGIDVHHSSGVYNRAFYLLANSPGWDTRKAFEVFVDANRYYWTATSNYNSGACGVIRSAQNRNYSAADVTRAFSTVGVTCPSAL

## CCCCCCC(=O)NCc1c(O)c(=O)cc(C)n1C
[1]
  inhibition at 20 µM: 68.7%
[2]
  inhibition at 1.25 µM: -5.12%
[3]
  inhibition at 5 µM: 3.57%
[4]
  inhibition at 1.25 µM: 34.5%
[5]
  inhibition at 10 µM: 30.4%
[6]
  inhibition at 20 µM: 23.2%
[7]
  inhibition at 10 µM: 4.41%
[8]
  survival at 20 µM: 96.4%
[9]
  Activity: Non-Toxic
[10]
  inhibition: inactive
[11]
  inhibition: inactive
[12]
  inhibition: Dose-dependent effect
[13]
  inhibition: Dose-dependent effect
[14]
  inhibition: Dose-dependent effect
[15]
  inhibition: Dose-dependent effect
[16]
  inhibition: Active
[17]
  Activity: inactive
[18]
  Activity: Dose-dependent effect
[19]
  Activity: Dose-dependent effect
[20]
  Activity: 1.56 µM
[21]
  Activity: 1.55 µM
[22]
  IC50: 6.57 µM
